Laboratory results taken from ChEMBL document CHEMBL1140638, “Kipukasins, nucleoside derivatives from Aspergillus versicolor” (2007).
Activity calls are given as the source filed them. No cut-off for these calls is given here.

Legend:
[1] = test system: Bacillus subtilis; experiment: Antibacterial activity against Bacillus subtilis at 100 ug/disk; assay type: functional
Procedure, shortened: (§1)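 Disk diffusion assay with 100 μg of compound per disk. Strains used were Staphylococcus aureus ATCC 29213 and Bacillus subtilis ATCC 6051. The read-out was the diameter of the zone of inhibition in mm.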

[2] = test system: Aspergillus flavus; experiment: Antifungal activity against Aspergillus flavus NRRL 6541 at 200 ug/disk; assay type: functional, organism-based
[3] = test system: Fusarium verticillioides; experiment: Antifungal activity against Fusarium verticillioides NRRL 25457 at 200 ug/disk; assay type: functional, organism-based
[4] = test system: Candida albicans; experiment: Antifungal activity against Candida albicans ATCC 14053 at 200 ug/disk; assay type: functional, organism-based
[5] = test system: Staphylococcus aureus; experiment: Antibacterial activity against Staphylococcus aureus ATCC 29213 at 100 ug/disk; assay type: functional; procedure, shortened: as §1

Compound	Activity [1]	Activity [2]	Activity [3]	Activity [4]	Activity [5]	zone of inhibition at 100 µg/disc ([1]; read-out: IZ) [mm]	zone of inhibition at 100 µg/disc ([5]; read-out: IZ) [mm]
COc1cc(C)c(C(=O)O[C@H]2[C@@H](OC(C)=O)[C@H](n3ccc(=O)[nH]c3=O)O[C@@H]2CO)c(O)c1	inactive	inactive	inactive	inactive	inactive	–	–
COc1cc(O)cc(C)c1C(=O)O[C@H]1[C@@H](OC(C)=O)[C@H](n2ccc(=O)[nH]c2=O)O[C@@H]1CO	–	inactive	inactive	inactive	–	12	–
COc1cc(O)cc(C)c1C(=O)O[C@H]1[C@@H](O)[C@H](n2ccc(=O)n(C)c2=O)O[C@@H]1CO	inactive	inactive	inactive	inactive	inactive	–	–
COc1cc(C)c(C(=O)O[C@@H]2[C@H](O)[C@@H](CO)O[C@H]2n2ccc(=O)[nH]c2=O)c(OC)c1	inactive	inactive	inactive	inactive	inactive	–	–
COc1cc(C)c(C(=O)O[C@H]2[C@@H](O)[C@H](n3ccc(=O)[nH]c3=O)O[C@@H]2CO)c(OC)c1	inactive	inactive	inactive	inactive	inactive	–	–
COc1cc(C)c(C(=O)O[C@H]2[C@@H](OC(C)=O)[C@H](n3ccc(=O)[nH]c3=O)O[C@@H]2CO)c(OC)c1	–	inactive	inactive	inactive	–	–	18
COc1cc(O)cc(C)c1C(=O)O[C@H]1[C@@H](OC(C)=O)[C@H](n2ccc(=O)n(C)c2=O)O[C@@H]1CO	inactive	inactive	inactive	inactive	inactive	–	–
